Bioassay records from PubChem BioAssay.
KLK7 zymogen act: activates the human kallikrein-7 zymogen; P49862; purified proKLK7, EDANS-DABCYL substrate fluorescence; 100% is mature enzyme control, 0% vehicle; activation, % at 7 µM; 370,000 compounds, 0.9% hits; AID 652039;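 active = activation above the mean of all tested compounds plus 3 SD, computed per campaign excluding outliers beyond control limits, cut at about 13% in these data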
Target sequence (P49862 whole entry, looked up): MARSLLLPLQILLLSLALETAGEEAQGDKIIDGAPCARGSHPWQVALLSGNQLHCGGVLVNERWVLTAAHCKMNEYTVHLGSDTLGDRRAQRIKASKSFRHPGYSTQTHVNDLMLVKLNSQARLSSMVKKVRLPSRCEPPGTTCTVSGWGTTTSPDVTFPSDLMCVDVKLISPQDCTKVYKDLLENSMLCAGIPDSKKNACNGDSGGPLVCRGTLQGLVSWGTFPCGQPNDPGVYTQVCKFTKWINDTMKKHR
Tn7 DDE FP: inhibitors of Tn7 peptide binding to human fibrin DD(E) | inhibition, % at 8.3 µM | AID 720508 | FP displacement of FITC-Tn7 peptide from fibrin DD(E); 0% = median of compound wells per plate | P02675 | 370,000 compounds, 0.13% hits;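 active = inhibition above the mean of compounds falling within the control limits plus 3 SD of them, cut at about 14% in these data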
Target sequence (P02675 whole entry, looked up): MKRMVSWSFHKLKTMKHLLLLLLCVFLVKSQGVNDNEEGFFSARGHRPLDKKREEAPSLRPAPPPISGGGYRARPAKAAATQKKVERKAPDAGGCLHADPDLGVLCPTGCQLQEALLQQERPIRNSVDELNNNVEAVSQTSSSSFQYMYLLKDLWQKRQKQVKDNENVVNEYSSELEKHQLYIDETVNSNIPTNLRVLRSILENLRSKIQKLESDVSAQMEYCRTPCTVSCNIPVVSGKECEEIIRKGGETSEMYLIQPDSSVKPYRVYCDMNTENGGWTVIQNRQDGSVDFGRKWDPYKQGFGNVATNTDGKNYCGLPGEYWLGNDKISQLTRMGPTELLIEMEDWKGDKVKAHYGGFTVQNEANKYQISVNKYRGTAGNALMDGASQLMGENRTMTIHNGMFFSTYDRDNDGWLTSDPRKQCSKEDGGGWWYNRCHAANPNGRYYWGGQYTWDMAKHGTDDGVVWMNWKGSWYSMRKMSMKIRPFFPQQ
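System: human fibrin DD(E); quantity: Fibrin-DD(E) at 2 µM final; also added: fluorescent Tn7 probe at 0.1 µM; compound dosing: single nominal test concentration of 8.3 µM per compound; schedule: 10 min preincubation, 3 h with tracer, room temperature; detection: fluorescence polarization of the labelled Tn7 tracer; repeats: one replicate per compound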
CRFR2-BP antag: antagonists of CRF-binding protein/CRF-R2 receptor complex; HEK293 CRF-R2/CRF-BP, CRF-induced calcium fluorescence; inhibition, % at 11.8 µM; 350,000 compounds, 0.59% hits;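 active = inhibition of the ligand-induced calcium signal above about 50% at the single tested concentration, limit read from the data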
CRFR2-BP ag: agonists of human CRF-binding protein/CRF-R2 receptor complex; 350,000 compounds, 0.46% hits; activation, % at 13.2 µM; HEK293 CRF-R2/CRF-BP, calcium dye fluorescence (FLIPR); percent of saturating CRF peptide response;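 active = activation of at least 50%, plus an integration ratio under a set limit after plate pattern correction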
DDE Tn6 FP inh: disrupts Tn6 cyclic peptide binding to fibrin D-Dimer-E complex; P02675; Fibrin DD(E) TRITC-Tn6 fluorescence polarization displacement; inhibition, % at 8.3 µM; 370,000 compounds, 0.21% hits;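 active = inhibition above a per-campaign cutoff: mean of compounds within control limits plus 3 SD, cut at about 15% in these data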
CendR NRP1 mod: NRP-1/CendR interaction modulation; O14786; FAM-RPARPAR peptide binding to NRP-1, fluorescence polarization; inhibition, % at 25 µM; 360,000 compounds, 0.85% hits;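 active = inhibition or corrected inhibition above about 18%, plus a signal ratio from 0.5 to 1.5, limit read from the data, passing the limit was not always enough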
KLK7 act conf: confirmation of human kallikrein-7 zymogen activators; 3,200 compounds, 68% hits; shares compounds with KLK7 zymogen act; activation, % at 7 µM; purified proKLK7, EDANS-DABCYL substrate fluorescence; scaled: vehicle 0, mature enzyme 100;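 active = activation, as change over the incubation, above the mean of all tested compounds plus 3 SD, cut at about 13% in these data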
EDANS interfere: counter-screen for kallikrein-7 activators: EDANS-DABCYL optical interference | EDANS-DABCYL substrate fluorescence interference, no enzyme, 4 h; solvent 0%, active enzyme control 100% | 3,200 compounds, 80% hits | activation, % at 7 µM | shares compounds with KLK7 zymogen act;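 active = activation above the all-compound mean plus 3 SD, ignoring values outside control-based bounds, cut at about 4.8% in these data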;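 also: value is the 4 h activation minus the activation read at time zero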
K7 EDANS ctr: counter-screen for kallikrein-7 activators: EDANS-DABCYL interference, dose response. EC50, µM. AID 720493. 250 compounds, 20% hits. shares compounds with KLK7 zymogen act. EDANS-DABCYL peptide fluorescence interference, no enzyme;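 active = compounds that raise the fluorescence signal in this interference counterscreen, with EC50 at or below 10 µM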;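 also: intact quenched peptide substrate alone read at 355 nm excitation and 520 nm emission; signal is fluorescence gain from T0 to T4 after four hours at room temperature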
Hits are given with their value; . = inactive; / = not tested or not shown. Shown are actives, neighbours in structure and some others; about 2.9% of the full set was active somewhere.

SMILES | KLK7 zymogen act | Tn7 DDE FP | CRFR2-BP antag | CRFR2-BP ag | DDE Tn6 FP inh | CendR NRP1 mod | KLK7 act conf | EDANS interfere | others
Fc1ccc(-c2cc(-c3nnc4sc(-c5cccs5)nn34)[nH]n2)cc1 | . | . | / | / | . | / | / | /
Cc1ccc(O)c(C(=O)c2cnn(C(=O)Cc3csc(C)n3)c2)c1 | 19.8 | . | . | . | . | . | 53.6 | 52.7
O=C(NCCN1CCOCC1)c1cc2c(=O)n3ccccc3nc2n1Cc1ccccc1 | 41.2 | . | . | . | . | . | 80.6 | 73.5
O=C(NCc1cccnc1)c1cccn2c(=O)c3sccc3nc12 | 19 | . | . | . | . | . | 67 | 74
CC1(c2ccncc2)Nc2ccccc2-c2nc3ccccc3n21 (stereo not drawn) | 57.3 | . | . | . | . | . | . | .
Cc1ccc2nc3c(c(N)c2c1)CCN3c1ccccc1 | 105.7 | . | . | . | . | . | . | .
Cc1oc2c(CN3CCOCC3)c(O)ccc2c(=O)c1-c1ccc(Cl)cc1 | 49.3 | . | . | . | . | . | . | 6.1
c1ccc(Nc2nc3ccccc3n3nnnc23)cc1 | 19.5 | . | . | . | . | . | . | 46.2
Cn1ccc2c(-c3cccc(C=O)c3)cc3c(c21)C1CCC3O1 (stereo not drawn) | 17.4 | . | / | / | . | . | 15.3 | 13.8
COC(=O)C1=C(C)N(Cc2cccc(C(F)(F)F)c2)C(=NCc2ccccc2C(F)(F)F)NC1c1ccc(Cl)cc1 (stereo not drawn) | . | . | / | / | . | / | / | /
COC(=O)[C@]12C[C@H](CC(=O)N3CCN(C(=O)c4ccco4)CC3)C(=O)N(Cc3ccccc3)C1=C[C@H](C1CCCC1)O[C@@H]2C | . | . | / | / | . | / | / | /
COc1ccc(CC(=O)Nc2ccc(-c3cn4ccccc4n3)cc2)cc1OC | 33 | . | . | . | . | . | . | .
CCCS(=O)(=O)c1c(S(=O)(=O)CCC)c2cc(-c3ccncc3)ccn2c1C(=O)OC | 66.0 | . | . | . | . | . | 67.2 | 64.5
C=C(C)Cn1c2ccc(NC(=O)NCCc3ccccc3)cc2c(=O)n1C | 27 | . | / | / | . | . | . | 20
CCN(CC)c1ccc2c(C)c(CN3CCOCC3)c(=O)oc2c1 | / | / | . | . | / | . | / | /
COCCCn1c(C(=O)NCCN2CCOCC2)cc2c(=O)n3cccc(C)c3nc21 | 15.3 | . | . | . | . | . | 37.5 | 28.3 | K7 EDANS ctr=.
CN(C)c1ccc(NS(=O)(=O)c2cc(Cl)ccc2Cl)cc1 | . | . | . | . | . | . | / | /
Cc1cccn2c(=O)c3cc(C(=O)NCc4cccnc4)c(=N)n(CC4CCCO4)c3nc12 (stereo not drawn) | 111 | . | . | . | . | . | . | 33
N=c1c2c(ccn1Cc1ccccc1)Oc1ccc3ccccc3c1C2c1ccccc1 (stereo not drawn) | / | . | / | / | . | / | / | /
O=C(Nc1ccccc1)c1cn2ccccc2n1 | . | . | . | . | . | . | / | /
CCCCc1cc(=O)oc2c(CN(CC)CC)c(O)c(Cl)cc12 | 63.4 | . | . | . | . | . | 70.2 | 70.7
O=C(OCCN1CCN(C2CN(Cc3cn(Cc4ccccc4C(F)(F)F)nn3)S(=O)(=O)C2)CC1)c1cc2ccccc2o1 (stereo not drawn) | . | . | / | / | . | / | / | /
CCOC(=S)SCC(=O)N1CCc2ccccc2C1C1C(=O)CC(C)(C)CC1=O (stereo not drawn) | . | . | . | . | . | . | / | /
O=C(NCc1ccco1)O[C@@H]1CC[C@@]23CCCN2C(=O)CCC[C@H]3C1 | / | . | / | / | . | / | / | /
c1ccc(-c2nc(N3CCNCC3)nc3ccccc23)cc1 | 69 | . | . | . | . | . | 18 | 19
SMILES | KLK7 zymogen act | Tn7 DDE FP | CRFR2-BP antag | CRFR2-BP ag | DDE Tn6 FP inh | CendR NRP1 mod | KLK7 act conf | EDANS interfere | others
[C-]#[N+][C@]12C(=O)[C@H](C=C(Cl)[C@@]1(C)C=C)C(C)(C)[C@H]1C(=O)N(C)c3cccc2c31 | . | . | / | / | . | / | / | /
O=C(O)c1cccc(CN2C(=O)SC(Nc3ccccc3)C2=O)c1 (stereo not drawn) | . | . | . | . | . | . | / | /
N#CNC(=Nc1cccc(F)c1)SCc1cccc(F)c1 | . | . | . | . | . | . | / | /
O=C(O)CCN1c2cccc3cccc(c23)S1(=O)=O | 15.6 | . | . | . | . | . | 18.7 | 11.3 | K7 EDANS ctr=.
Cn1c(=O)c2c(C(=O)O)cc(-c3ccccc3)nc2n(Cc2ccccc2)c1=O | 37.5 | . | . | . | . | . | 58.8 | 65.3
Cc1cccn2c(=O)c3cc(C(=O)NCc4ccccc4)c(=N)n(CCCN4CCOCC4)c3nc12 | 17.7 | . | . | . | . | . | . | .
COc1ccc2oc(-c3ccccc3)cc(=O)c2c1 | 14.1 | . | / | / | . | . | . | .
NC(=O)C1CCN(c2ncc(Br)s2)CC1 | / | . | / | / | . | / | / | /
COCCCn1c(=N)c(C(=O)NCC2CCCO2)cc2c(=O)n3ccccc3nc21 (stereo not drawn) | 33 | . | . | . | . | . | . | 15
CCc1cc(=O)oc2c3c(cc(OCC(=O)NCCN4CCOCC4)c12)OC(C)(C)CC3 | 39.4 | . | . | . | . | . | . | .
Cc1c2c(n3c(nc4ccccc43)c1C#N)N(CCCN(C)C)CC2 | 63.0 | . | . | . | . | . | . | 7.4
CCN(CC)C(=O)c1oc(=O)c2ccccc2c1-c1ccc(C)cc1 | . | . | / | / | . | / | / | /
c1ccc2c(CN3CCOCC3)csc2c1 | . | . | . | . | . | . | / | /
COc1ccc2[nH]cc(C(=O)CN3CCN(C4CCCCC4)CC3)c2c1 | . | . | . | . | . | . | / | /
COc1ccc(/C=N/NC(=O)c2nnn(-c3nonc3N)c2-c2cccs2)cc1OC | 32.1 | . | . | . | . | . | 216.8 | 352.8
CC(C)(C)OC(=O)N1CCC[C@@H]1C(=O)N1CCC[C@@H]1C(=O)NCc1ccccc1 | . | . | / | / | . | / | / | /
CCOC(=O)c1[nH]c2ccc(OC)cc2c1NC(=O)CCN1CCCC(C)C1 (stereo not drawn) | 27 | . | . | . | . | . | . | .
COc1cc(OC)c(/C=N/n2c(C)nnc2C)c(OC)c1 | 16 | . | . | . | . | . | . | .
COc1ccc2oc(-c3ccccc3)c(C(N)=O)c2c1 | 13.0 | . | . | . | . | . | . | 18.5
Nc1ccccc1/C=C/c1ccccc1N | 85 | . | . | . | . | . | 61 | 66
